Data as given in ChEMBL document CHEMBL1799943, “1-(5-Carboxyindol-1-yl)propan-2-one inhibitors of human cytosolic phospholipase A2α: effect of substituents in position 3 of the indole scaffold on inhibitory potency, metabolic stability, solubility, and bioavailability” (J Med Chem, 2010).

Key:
[1] = Drug level in C57Bl6 mouse plasma at 100 mg/kg, po after 2 hrs by HPLC analysis; format: ADME, organism-based; design: dose 100 mg/kg, route oral
Procedure, shortened: (§1)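 Male/female unspecified C57Bl6 mice (n = 3) got a single 100 mg/kg oral gavage dose as a suspension in 1% aqueous methylcellulose (8 μL/g). Blood was drawn at 1 and 2 h and centrifuged at 3000g for 20 min. Plasma was mixed with pH 7.4 PBS and acetonitrile, left 5 min at room temperature and spun at 2000g for 15 min. Supernatant went to reversed-phase C18 HPLC-UV for parent and alcohol metabolite.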

Intestine [2] = assay: Drug level in C57Bl6 mouse intestine assessed per gut at 100 mg/kg, po after 2 hrs by HPLC analysis in presence of Helix pomatia beta-glucuronidase HP2; format: ADME, organism-based; design: dose 100 mg/kg, route oral; settings: in vivo
[3] = Drug level in C57Bl6 mouse plasma at 100 mg/kg, po after 1 hr by HPLC analysis; format: ADME, organism-based; design: dose 100 mg/kg, route oral; procedure, shortened: as §1
Intestine [4] = assay: Drug level in C57Bl6 mouse intestine assessed as 3-(5-Carboxypentanoyl)-1-[2-hydroxy-3-(4-octylphenoxy)propyl]indole-5-carboxylic acid level assessed per gut at 100 mg/kg, po after 2 hrs by HPLC analysis in presence of Helix pomatia beta-glucuronidase HP2; format: ADME, organism-based; design: dose 100 mg/kg, route oral; settings: in vivo
[5] = Partition coefficient, log P of the compound by reverse phase HPLC analysis; format: physicochemical; settings: octanol/water
Procedure, shortened: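 log P estimated from reversed-phase HPLC retention times of each compound's ketone form.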

[6] = Metabolic stability in rat liver microsomes assessed as compound remaining after 30 mins by UV-reverse phase HPLC analysis; format: ADME, Microsome; settings: read-out: Stability
[7] = Drug level in C57Bl6 mouse bile at 100 mg/kg, po after 2 hrs by HPLC analysis; format: ADME, organism-based; design: dose 100 mg/kg, route oral; settings: read-out: Drug uptake
Procedure, shortened: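 Mice (C57Bl6, n = 3) were dosed orally by gavage at 100 mg/kg in 1% methylcellulose and killed 2 h later for bile collection. For direct measurement, bile was diluted in pH 7.4 PBS with equal acetonitrile. Alternatively, bile in pH 5.5 PBS was digested with Helix pomatia β-glucuronidase HP-2 at 60 °C for 1 h, then acetonitrile was added. Both were centrifuged at 2000g and analysed by reversed-phase HPLC-UV.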

Plasma [8] = assay: Drug level in C57Bl6 mouse plasma assessed as 3-(5-carboxypentanoyl)-1-(2-hydroxy-3-(4-octylphenoxy)propyl)-1H-indole-5-carboxylic acid at 100 mg/kg, po after 2 hrs by HPLC analysis; format: ADME, organism-based; design: dose 100 mg/kg, route oral; settings: in vivo; procedure, shortened: as §1
Plasma [9] = assay: Drug level in C57Bl6 mouse plasma assessed as 3-(5-carboxypentanoyl)-1-(2-hydroxy-3-(4-octylphenoxy)propyl)-1H-indole-5-carboxylic acid at 100 mg/kg, po after 1 hr by HPLC analysis; format: ADME, organism-based; design: dose 100 mg/kg, route oral; settings: in vivo; procedure, shortened: as §1
[10] = Drug level in C57Bl6 mouse intestine assessed per gut at 100 mg/kg, po after 2 hrs by HPLC analysis; format: ADME, organism-based; design: dose 100 mg/kg, route oral; settings: read-out: Drug uptake
Procedure, shortened: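 Whole intestines were taken from C57Bl6 mice (n = 3) 2 h after 100 mg/kg oral gavage in 1% methylcellulose. Each was minced, homogenized at 0 °C in pH 7.4 PBS and extracted with acetonitrile. Pellet washes with PBS/acetonitrile 1:1 were pooled, made up to volume, centrifuged and filtered. Parent and alcohol metabolite per whole gut were quantified by reversed-phase HPLC-UV.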

[11] = Drug level in C57Bl6 mouse bile assessed as 3-(5-carboxypentanoyl)-1-(2-hydroxy-3-(4-octylphenoxy)propyl)-1H-indole-5-carboxylic acid at 100 mg/kg, po after 2 hrs by HPLC analysis; format: ADME, organism-based; design: dose 100 mg/kg, route oral; settings: in vivo
[12] = Drug level in C57Bl6 mouse bile assessed as 3-(5-carboxypentanoyl)-1-(2-hydroxy-3-(4-octylphenoxy)propyl)-1H-indole-5-carboxylic acid at 100 mg/kg, po after 2 hrs by HPLC analysis in presence of Helix pomatia beta-glucuronidase HP2; format: ADME, organism-based; design: dose 100 mg/kg, route oral; settings: in vivo
Procedure, shortened: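 C57Bl6 mice (n = 3) were gavaged once with 100 mg/kg suspended in 1% aqueous methylcellulose, and bile was taken at 2 h. Bile in PBS pH 5.5 was treated with Helix pomatia β-glucuronidase HP-2 at 60 °C for 1 h to cleave glucuronides. Acetonitrile was then added, samples were left 5 min, spun 2000g for 15 min, and analysed by reversed-phase HPLC-UV. Mean ± SD.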

Intestine [13] = assay: Drug level in C57Bl6 mouse intestine assessed as 3-(5-carboxypentanoyl)-1-(2-hydroxy-3-(4-octylphenoxy)propyl)-1H-indole-5-carboxylic acid per gut at 100 mg/kg, po after 2 hrs by HPLC analysis; format: ADME, organism-based; design: dose 100 mg/kg, route oral; settings: in vivo
Procedure, shortened: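 Whole intestine removed 2 h after a single 100 mg/kg gavage (1% methylcellulose suspension) in C57Bl6 mice (n = 3). Tissue minced and homogenised in PBS pH 7.4 at 0 °C, then extracted with acetonitrile with repeated PBS/acetonitrile 1:1 washes, spun 2000g at 4 °C. Pooled extract made up to volume and analysed by reversed-phase HPLC-UV. Amount per gut, mean ± SD.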

[14] = Drug level in rat plasma at 100 mg/kg, po after 4 hrs by HPLC analysis; format: ADME, organism-based; design: dose 100 mg/kg, route oral
[15] = Drug level in C57Bl6 mouse plasma at 10 mg/kg, po after 2 hrs by HPLC analysis; format: ADME, organism-based; design: dose 10 mg/kg, route oral
[16] = Drug level in C57Bl6 mouse plasma at 10 mg/kg, po after 1 hr by HPLC analysis; format: ADME, organism-based; design: dose 10 mg/kg, route oral

Structure (SMILES) | logP [5] | remaining at 0.5 h [6] [%] | also measured
CC(C)C(=O)c1cn(CC(=O)COc2ccc(Oc3ccccc3)cc2)c2ccc(C(=O)O)cc12 | – | – | concentration at 2 h [1]: < 1000 ng/mL; Drug uptake (Intestine [2]): 404 µg; concentration at 1 h [3]: < 5000 ng/mL; Drug uptake (Intestine [4]): 875 µg
CCCCCCCCc1ccc(OCC(=O)Cn2cc(-c3nc(C)no3)c3cc(C(=O)O)ccc32)cc1 | 6.3 | 81 | –
CCCCCCCCc1ccc(OCC(=O)Cn2cc(C(=O)CCC)c3cc(C(=O)O)ccc32)cc1 | 6.7 | – | –
CCCCCCCCc1ccc(OCC(=O)Cn2cc(C(=O)CCCCC)c3cc(C(=O)O)ccc32)cc1 | > 7 | – | –
CCCCCCCCc1ccc(OCC(=O)Cn2cc(C(=O)C(C)(C)C)c3cc(C(=O)O)ccc32)cc1 | > 7 | 93 | –
CCCCCCCCc1ccc(OCC(=O)Cn2cc(C(=O)c3ccccc3)c3cc(C(=O)O)ccc32)cc1 | 6.9 | 95 | –
CCCCCCCCc1ccc(OCC(=O)Cn2cc(CC)c3cc(C(=O)O)ccc32)cc1 | > 7 | 84 | –
CCCCCCCCc1ccc(OCC(=O)Cn2cc(CCCC)c3cc(C(=O)O)ccc32)cc1 | > 7 | 82 | –
CCCCCCCCc1ccc(OCC(=O)Cn2cc(CCCCCC)c3cc(C(=O)O)ccc32)cc1 | > 7 | 94 | –
CCCCCCCCc1ccc(OCC(=O)Cn2cc(C(=O)CCC(=O)O)c3cc(C(=O)O)ccc32)cc1 | 5.1 | – | –
CCCCCCCCc1ccc(OCC(=O)Cn2cc(C(=O)CCCC(=O)O)c3cc(C(=O)O)ccc32)cc1 | 5.2 | 95 | –
CCCCCCCCc1ccc(OCC(=O)Cn2cc(C(=O)CCCCC(=O)O)c3cc(C(=O)O)ccc32)cc1 | 5.3 | – | concentration at 2 h [1]: < 200 ng/mL; concentration at 2 h [7]: 6000 ng/mL; concentration at 1 h [3]: < 200 ng/mL; Cp (Plasma [8]): < 100 ng/mL; Cp (Plasma [9]): < 100 ng/mL; concentration at 2 h [10]: 870000 ng/mL
CCCCCCCCc1ccc(OCC(=O)Cn2cc(C(=O)c3cccc(C(=O)O)c3)c3cc(C(=O)O)ccc32)cc1 | 5.7 | 87 | –
CCCCCCCCc1ccc(OCC(=O)Cn2cc(C(=O)c3ccc(C(=O)O)cc3)c3cc(C(=O)O)ccc32)cc1 | 5.6 | 87 | –
CCCCCCCCc1ccc(OCC(=O)Cn2cc(C(=O)C(F)(F)F)c3cc(C(=O)O)ccc32)cc1 | > 7 | 87 | –
O=C(O)CCCCC(=O)c1cn(CC(=O)COc2ccc(Oc3ccccc3)cc2)c2ccc(C(=O)O)cc12 | 2.1 | 24 | –
Cc1noc(-c2cn(CC(=O)COc3ccc(Oc4ccccc4)cc3)c3ccc(C(=O)O)cc23)n1 | 3.1 | 8 | –
CCCCCCCCc1ccc(OCC(O)Cn2cc(C(=O)CCCCC(=O)O)c3cc(C(=O)O)ccc32)cc1 (centres undefined) | – | – | Drug uptake [11]: < 1 µg/mL; Drug uptake [12]: 33 µg/mL; Drug uptake (Intestine [13]): 14 µg/mL
CCCCCCCCCCCC(=O)c1c(C(=O)O)n(CCOc2ccc(CC(=O)O)cc2)c2ccccc12 | – | – | concentration at 4 h [14]: 100000 ng/mL
COc1ccc2c(c1)c(CC(=O)O)c(C)n2C(=O)c1ccc(Cl)cc1 [INDOMETHACIN] | – | – | concentration at 2 h [15]: 34000 ng/mL; concentration at 1 h [16]: 42000 ng/mL
